Measured values reported in article PMC2854813 (Advanced synthesis & catalysis, 2009).
Read-outs that look alike come from different tables or passages of the source.

Key:
[1] = biological target: T1, PETNR (Enterobacter cloacae, UniProt P71278); test: Substrate screen of PETNR by spectrophotometric assays or GC analysis; format: biochemical, Enterobacter cloacae st. PB2
T1 sequence (P71278 1-365): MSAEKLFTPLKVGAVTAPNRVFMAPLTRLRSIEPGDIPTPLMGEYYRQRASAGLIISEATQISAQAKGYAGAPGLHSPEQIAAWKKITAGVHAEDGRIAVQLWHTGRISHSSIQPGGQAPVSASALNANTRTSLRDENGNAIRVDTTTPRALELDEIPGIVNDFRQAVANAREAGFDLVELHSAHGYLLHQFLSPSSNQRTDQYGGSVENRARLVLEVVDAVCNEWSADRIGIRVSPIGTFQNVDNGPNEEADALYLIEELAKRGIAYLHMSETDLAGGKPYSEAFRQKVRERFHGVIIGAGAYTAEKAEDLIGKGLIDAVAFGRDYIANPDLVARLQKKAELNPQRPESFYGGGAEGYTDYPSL

[2] = biological target: T1, PETNR; test: Steady-state kinetics of PETNR with α,β-unsaturated activated alkenes; format: biochemical, Enterobacter cloacae st. PB2; details: for Km / kcat: apparent, 5% ethanol
[3] = biological target: T1, PETNR; test: Enzyme concentration dependence of the reduction of ketoisophorone by PETNR; format: biochemical, Enterobacter cloacae st. PB2; details: 2 h, pH 7.0, 3a 5 mM, NADPH 6 mM
How it was run: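 Ketoisophorone (5 mM) and NADPH (6 mM) with varied PETNR in 50 mM phosphate pH 7.0, shaken at 130 rpm at 30 °C for 2 h. Extraction was into ethyl acetate containing internal standard. Conversion was by GC (DB-Wax) and ee by GC on a Chirasil-DEX-CB column.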

[4] = biological target: T1, PETNR; test: Time course of ketoisophorone reduction and product racemisation, PETNR 0.02 μM; format: biochemical, Enterobacter cloacae st. PB2
How it was run: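 Racemisation time course of ketoisophorone reduction at pH 7.0 over 24 h; substrate added in DMF (2% final). Controls at 8 h either removed enzyme by 10 kDa spin filtration (5000 rpm, 5 min) or added the PETNR inhibitor 1,4,5,6-tetrahydroNADPH (1.2 mg), then incubated to 24 h total. Conversion by GC (DB-Wax); ee by GC (Chirasil-DEX-CB).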

[5] = biological target: T1, PETNR; test: Aerobic versus anaerobic steady-state reaction rate of PETNR; format: biochemical, Enterobacter cloacae st. PB2; details: aerobic compared to anaerobic assays
How it was run: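 NADPH oxidation was followed at 340 nm (365 nm for substrates absorbing at 340 nm) for 2 min at 25 °C. Anaerobic runs used a glove box (<5 ppm O2) with deoxygenated enzyme; aerobic runs were done outside it.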

[6] = biological target: T1, PETNR; test: Time effect on optical purity of levodione at PETNR 2 μM; format: biochemical, Enterobacter cloacae st. PB2; details: Supporting Information Table S1
[7] = biological target: T1, PETNR; details: cited from earlier work
[8] = anaerobic, pH 7.0, 25 °C, NADPH 100 μM

With `O=C(O)C1=CCCCC1` [1-cyclohexene-1-carboxylic acids, 1-cyclohexene-1-carboxylic acid] the “activity of PETNR towards the substrate (in words)” value [1] was “did not reduce”.

Molecule `CC1=CC(=O)NC1=O` [2a, 2-Methylmaleimide] has a Ki [2] of 3.2 ± 0.7 mM.

With `BrC1C=CCCC1` (stereo not drawn) [3-bromocyclohexene] the “activity of PETNR towards the substrate (in words)” value [1] was “no activity”.

For `O=C1C=C(c2ccccc2)CCC1` [3-phenylcyclohexene-1-one], the “activity of PETNR towards the substrate (in words)” value [1] was “inactive”.

With `O=C(O)/C=C(\C(=O)O)c1ccccc1` [3-phenylmaleic acid] the “activity of PETNR towards the substrate (in words)” value [1] was “did not reduce”.

With `CC1=CC(=O)CC(C)(C)C1=O` [3a, ketoisophorone] the “Conv. [%]” value ([3]; enzyme 0.002 μM) was 2%, the “Conv. [%]” value ([3]; enzyme 0.02 μM) was 37% and the “Conv. [%]” value ([3]; enzyme 0.2 μM) was greater than 99%. For the same molecule, the “Conv. [%]” value ([3]; enzyme 2 μM) was greater than 99%, the Km [2, 8] was 13.7 ± 0.5 µM and the kcat [2, 8] was 5.52 ± 0.10 s⁻¹. For the same molecule, the “Conv. [%]” value ([4]; 0.5 h, PETNR 0.02 μM, pH 7.0) was 14%, the “Conv. [%]” value ([4]; 1 h, PETNR 0.02 μM, pH 7.0) was 27% and the “Conv. [%]” value ([4]; 1.5 h, PETNR 0.02 μM, pH 7.0) was 37%. The “Conv. [%]” value ([4]; 3 h, PETNR 0.02 μM, pH 7.0) was 53%, the “Conv. [%]” value ([4]; 4 h, PETNR 0.02 μM, pH 7.0) was 69% and the “Conv. [%]” value ([4]; 6 h, PETNR 0.02 μM, pH 7.0) was 85%. The “Conv. [%]” value ([4]; 8 h, PETNR 0.02 μM, pH 7.0) was 94%, the “Conv. [%]” value ([4]; 12 h, PETNR 0.02 μM, pH 7.0) was 98% and the “Conv. [%]” value ([4]; 22 h, PETNR 0.02 μM, pH 7.0) was greater than 99%. For the same molecule, the “Conv. [%]” value ([4]; 24 h, PETNR 0.02 μM, pH 7.0) was greater than 99%, the “Conv. [%]” value ([4]; 24 h, PETNR inhibitor NADPH4 (1.2 mg) added after 8 h) was 99% and the “Conv. [%]” value ([4]; 24 h, filtered (10 K filter) after 8 h to remove all enzyme content) was 99%.

For `O=C1C=CCCC1` [4a, 2-cyclohexenone], the Ki [2] was 23.3 ± 1.7 mM and the “reduction in the overall steady-state reaction rate” value [5] was 18%.

With `CCC=C(C)C=O` [10a, 2-methylpentenal] the Km [2, 8] was 102 ± 10.5 µM, the kcat [2, 8] was 6.23 ± 0.33 s⁻¹ and the Ki ([2]; substrate inhibition, anaerobic, pH 7.0, 25 °C, NADPH 100 μM) was 1.93 ± 0.46 mM. The “reduction in the overall steady-state reaction rate” value [5] was 48%.

For `CC1=CC(=O)CCC1` [15a, 3-methylcyclohexenone], the “activity of PETNR towards the substrate (in words)” value [1] was “significant reduction in enzyme activity”.

In the case of `CC1=CC(=O)CC1` [16a, 3-methylcyclopentenone], the “activity of PETNR towards the substrate (in words)” value [1] is reported as “significant reduction in enzyme activity”.

In the case of `C[C@@H]1CC(=O)CC(C)(C)C1=O` [(R)-3b, (R)-Levodione], the rate of racemisation [6] is reported as 3 % ee/h and the “decline in enantiopurity with time (rate of racemisation)” value ([4]; PETNR 0.02 μM, pH 7.0, 30 °C, aqueous, non-enzymatic) is reported as “approximately 3 % ee/h”.

In the case of `NC(=O)C1=CN([C@@H]2O[C@H](COP(=O)(O)OP(=O)(O)OC[C@H]3O[C@@H](n4cnc5c(N)ncnc54)[C@H](OP(=O)(O)O)[C@@H]3O)[C@@H](O)[C@H]2O)CCC1` [NADPH4, 1,4,5,6-tetrahydroNADPH], the “inhibition of PETNR activity (in words)” value [7] is given as “excellent inhibitor”.

For `C/C=C/C#N` [crotonitrile], the “activity of PETNR towards the substrate (in words)” value [1] was “no activity”.

With `N#CC1=CCCCC1` [cyclohexene-1-carbonitrile] the “activity of PETNR towards the substrate (in words)” value [1] was “no activity”.

In the case of `COC(=O)C1=CCCCC1` [methyl cyclohexenecarboxylate, methyl 1-cyclohexene-1-carboxylate], the “activity of PETNR towards the substrate (in words)” value [1] is reported as “did not reduce”.

For `COC(=O)/C=C/c1ccccc1` [methyl trans-cinnamate], the “activity of PETNR towards the substrate (in words)” value [1] was “did not reduce”.

With `O=C(O)/C=C/c1ccccc1` [trans-cinnamic acid] the “activity of PETNR towards the substrate (in words)” value [1] was “did not reduce”.

In the case of `NC(=O)/C=C/c1ccccc1` [trans-cinnamide], the “activity of PETNR towards the substrate (in words)” value [1] is reported as “did not reduce”.

In the case of `N#C/C=C/c1ccccc1` [trans-cinnamonitrile], the “activity of PETNR towards the substrate (in words)” value [1] is reported as “no activity”.

In the case of `BrC=Cc1ccccc1` [β-bromostyrene], the “activity of PETNR towards the substrate (in words)” value [1] is reported as “no activity”.
